According to the array DNA melting data of Ke et al. (doi:10.1101/2024.01.08.574731):

How the values were obtained:
[1] = folding enthalpy; higher = less favourable; fluorescence melt of hairpins on a sequencing array, two-state fit; settings: sodium 0.088 M
In short: (§1)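 To match UV melts, fitted temperatures were raised by 9.35 °C. These fits were bootstrapped two-state models that gave melting temperature and folding enthalpy, combined by inverse variance over four replicates. The input was normalised Cy3 fluorescence of library hairpins with annealed Cy3 and quencher oligos on a sequenced MiSeq flow cell, imaged in 50 mM Na-HEPES pH 8.0, 25 mM NaCl in 2.5 °C steps up to 60 °C.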

[2] = melting temperature; fluorescence melt of hairpins on a sequencing array, two-state fit, raised by 9.35 °C to match UV melts; settings: sodium 0.088 M
In short: as §1

Row | Sequence | folding enthalpy [1] | Tm [2]
1 | GGATAGTCGAAAGACTCC (((..(((....)))))) | -56.9 kJ/mol | 33.1 °C
2 | GGATATCCGAAAGGATCC (((..(((....)))))) | -47.9 kJ/mol | 32.3 °C
3 | GGATATCGAAAGATCTCC (((.(((....))).))) | -129 kJ/mol | 39.1 °C
4 | GGATATCGAAAGATGTCC (((.(((....))).))) | -163 kJ/mol | 52 °C
5 | GGATATGGAAACACATCC ((((.((....)).)))) | -110 kJ/mol | 31.5 °C
6 | GGATCACCGAAAGGTTCC (((..(((....)))))) | -54.9 kJ/mol | 30.3 °C
7 | GGATCACGAAAGTGTCC (((.(((....)))))) | -106 kJ/mol | 49.8 °C
8 | GGATCACGAAAGTGTTCC (((.(((....))).))) | -144 kJ/mol | 50.8 °C
9 | GGATCAGGAAACTAATCC ((((.((....)).)))) | -54.1 kJ/mol | 26.2 °C
10 | GGATCAGGAAACTGACCC ((.((((....)))).)) | -116 kJ/mol | 41.4 °C
11 | GGATCAGGAAACTGATCC (((((((....))))))) | -185 kJ/mol | 64.5 °C
12 | GGATCCCGAAAGGGTCC (((.(((....)))))) | -116 kJ/mol | 60.1 °C
13 | GGATCCGAAAGGACGTCC ((((((....)))..))) | -57.5 kJ/mol | 31.9 °C
14 | GGATCCGAAAGGACTTCC ((((((....)))..))) | -81.4 kJ/mol | 37.5 °C
15 | GGATCCGAAAGGAGCTCC ((((((....)))..))) | -56 kJ/mol | 44.2 °C
16 | GGATCCGAAAGGAGTCC ((((((....))).))) | -77.2 kJ/mol | 47.9 °C
17 | GGATCCGGAAACAGATCC (((((.(....).))))) | -139 kJ/mol | 41.6 °C
18 | GGATCGCCGAAAGGCTCC (((..(((....)))))) | -45.9 kJ/mol | 30.4 °C
19 | GGATCGGGAAACTGGTCC (((.(.(....).).))) | -127 kJ/mol | 39.2 °C
20 | GGATCTCCGAAAGGATCC (((..(((....)))))) | -99.4 kJ/mol | 42.1 °C
21 | GGATCTCGAAAGAGCTCC (((.(((....))).))) | -133 kJ/mol | 44.5 °C
22 | GGATCTCGAAAGAGTCC (((.(((....)))))) | -105 kJ/mol | 49.3 °C
23 | GGATCTGCGAAAGCATCC (((..(((....)))))) | -62.4 kJ/mol | 35.2 °C

Row | Sequence | folding enthalpy [1] | Tm [2]
24 | GGATCTGGAAACAGACCC ((.((((....)))).)) | -135 kJ/mol | 42 °C
25 | GGATGACGAAAGTCCTCC (((.(((....))).))) | -132 kJ/mol | 47.1 °C
26 | GGATGACGAAAGTCTTCC (((.(((....))).))) | -178 kJ/mol | 52.9 °C
27 | GGATGAGGAAACCCATCC (((((.(....).))))) | -127 kJ/mol | 44.6 °C
28 | GGATGAGGAAACTCACCC ((.((((....)))).)) | -93.3 kJ/mol | 39.6 °C
29 | GGATGAGGAAACTCATTC (.(((((....))))).) | -99 kJ/mol | 41.6 °C
30 | GGATGCGAAAGCATATCC ((((((....)))..))) | -62.4 kJ/mol | 43.8 °C
31 | GGATGCGGAAACGCACCC ((.((((....)))).)) | -115 kJ/mol | 52.2 °C
32 | GGATGCGGAAACGTGTCC (((..((....))..))) | -146 kJ/mol | 48.4 °C
33 | GGATGGCCGAAAGGCTCC (((..(((....)))))) | -48.7 kJ/mol | 37.3 °C
34 | GGATGGGAAACCATCC ((((((....)))))) | -156 kJ/mol | 59.2 °C
35 | GGATGGGGAAACCTATCC ((((.((....)).)))) | -123 kJ/mol | 47.2 °C
36 | GGATGTGGAAACACATTC (.(((((....))))).) | -108 kJ/mol | 47.6 °C
37 | GGATTACGAAAGTACTCC (((.(((....))).))) | -117 kJ/mol | 41.1 °C
38 | GGATTAGGAAACTGATCC ((((.((....)).)))) | -141 kJ/mol | 41.8 °C
39 | GGATTCCCGAAAGGGTCC (((..(((....)))))) | -61.1 kJ/mol | 39.3 °C
40 | GGATTCGAAAGAACATCC ((((((....)))..))) | -58.9 kJ/mol | 29.4 °C
41 | GGATTCGAAAGAACCTCC ((((((....)))..))) | -70 kJ/mol | 37.8 °C
42 | GGATTCGAAAGAAGATCC ((((((....)))..))) | -51.3 kJ/mol | 28.1 °C
43 | GGATTCGAAAGAATCTCC ((((((....)))..))) | -59.4 kJ/mol | 43.8 °C
44 | GGATTCGCGAAAGCGTCC (((..(((....)))))) | -44.9 kJ/mol | 29.5 °C
45 | GGATTCGGAAACGAGTTC (.(.(((....))).).) | -75.6 kJ/mol | 28.7 °C
46 | GGATTGAAAAATCC (((((....))))) | -90.8 kJ/mol | 44.5 °C

Row | Sequence | folding enthalpy [1] | Tm [2]
47 | GGATTGGAAACAATCC ((((((....)))))) | -154 kJ/mol | 55.5 °C
48 | GGATTTACGAAAGTATCC (((..(((....)))))) | -87.9 kJ/mol | 31 °C
49 | GGATTTCGAAAGAATCC (((.(((....)))))) | -120 kJ/mol | 41.3 °C
50 | GGATTTGGAAACAAATCC (((((((....))))))) | -186 kJ/mol | 58.2 °C
51 | GGATTTGGAAACAAATTC (.(((((....))))).) | -118 kJ/mol | 40.1 °C
52 | GGATTTTCGAAAGAATCC (((..(((....)))))) | -74.1 kJ/mol | 31.4 °C
53 | GGCAAACGAAAGTTAGCC (((.(((....))).))) | -105 kJ/mol | 54.9 °C
54 | GGCAAACGAAAGTTGCC (((.(((....)))))) | -139 kJ/mol | 59.6 °C
55 | GGCAAAGAAATTTGCC ((((((....)))))) | -154 kJ/mol | 56 °C
56 | GGCAACACGAAAGTGGCC (((..(((....)))))) | -156 kJ/mol | 52.6 °C
57 | GGCAACCGAAAGGTGGCC (((.(((....))).))) | -146 kJ/mol | 67.7 °C
58 | GGCAACGAAAGTTAAGCC ((((((....)))..))) | -100 kJ/mol | 45.7 °C
59 | GGCAACGAAAGTTACGCC ((((((....)))..))) | -101 kJ/mol | 44.4 °C
60 | GGCAACGAAAGTTATGCC ((((((....)))..))) | -101 kJ/mol | 46.3 °C
61 | GGCAACGGAAACACTGCC ((((..(....)..)))) | -62.7 kJ/mol | 29.7 °C
62 | GGCAACGGAAACATCGCC (((.(.(....).).))) | -69.8 kJ/mol | 24.5 °C
63 | GGCAACGGAAACGTCGCC (((.(((....))).))) | -196 kJ/mol | 52.8 °C
64 | GGCAAGCGAAAGCTGCC (((.(((....)))))) | -140 kJ/mol | 68.9 °C
65 | GGCAAGGCGAAAGCCGCC (((..(((....)))))) | -56.8 kJ/mol | 59.6 °C
66 | GGCAATCGAAAGATAGCC (((.(((....))).))) | -133 kJ/mol | 52.7 °C
67 | GGCAATCGAAAGATCGCC (((.(((....))).))) | -145 kJ/mol | 51 °C
68 | GGCAATGGAAACACTGCC ((((.((....)).)))) | -139 kJ/mol | 44 °C
69 | GGCACAGGAAACTGTACC ((.((((....)))).)) | -124 kJ/mol | 44.3 °C

Row | Sequence | folding enthalpy [1] | Tm [2]
70 | GGCACCCGAAAGGGAGCC (((.(((....))).))) | -136 kJ/mol | 68.6 °C
71 | GGCACCGAAAGGTAGCC ((((((....))).))) | -154 kJ/mol | 61.4 °C
72 | GGCACCGAAAGGTCCGCC ((((((....)))..))) | -85.4 kJ/mol | 55.2 °C
73 | GGCACCGAAAGGTTAGCC ((((((....)))..))) | -121 kJ/mol | 50.8 °C
74 | GGCACGGCGAAAGCCGCC (((..(((....)))))) | -34.4 kJ/mol | 44.6 °C
75 | GGCACGGGAAACCATGCC ((((.((....)).)))) | -128 kJ/mol | 49.3 °C
76 | GGCACTCCGAAAGGAGCC (((..(((....)))))) | -40 kJ/mol | 35.2 °C
77 | GGCAGACCGAAAGGTGCC (((..(((....)))))) | -147 kJ/mol | 55.4 °C
78 | GGCAGAGGAAACTTTGCC ((((.((....)).)))) | -148 kJ/mol | 48.6 °C
79 | GGCAGCGAAAGCTAAGCC ((((((....)))..))) | -106 kJ/mol | 55.6 °C
80 | GGCAGCGGAAACGCTGTC (.(((((....))))).) | -73.6 kJ/mol | 67.2 °C
81 | GGCAGGGGAAACCCCACC ((..(((....)))..)) | -68.9 kJ/mol | 31.6 °C
82 | GGCAGGGGAAACCCTGTC (.(((((....))))).) | -125 kJ/mol | 55.9 °C
83 | GGCAGTCCGAAAGGAGCC (((..(((....)))))) | -92.3 kJ/mol | 47.4 °C
84 | GGCAGTGGAAACATTGCC ((((.((....)).)))) | -173 kJ/mol | 52.2 °C
85 | GGCAGTGGAAACGTTGCC ((((..(....)..)))) | -121 kJ/mol | 49.1 °C
86 | GGCATACGAAAGTAGGCC (((.(((....))).))) | -197 kJ/mol | 63.4 °C
87 | GGCATAGCGAAAGCTGCC (((..(((....)))))) | -131 kJ/mol | 59.2 °C
88 | GGCATAGGAAACTATGCC (((((((....))))))) | -165 kJ/mol | 64.9 °C
89 | GGCATCCGAAAGGAGCC (((.(((....)))))) | -178 kJ/mol | 55.6 °C
90 | GGCATCGAAAGATAAGCC ((((((....)))..))) | -117 kJ/mol | 44.7 °C
91 | GGCATCGAAAGATACGCC ((((((....)))..))) | -102 kJ/mol | 42.3 °C
